S100A4 inh HTS: inhibitors of human S100A4 binding to myosin IIA peptide; S100A4/TAMRA-MyoIIA peptide fluorescence polarization; inhibition, % at 10.7 µM; 360,000 tested, 0.14% active; AID 652163;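 active = mean inhibition of at least 70% across replicates, with every replicate also reaching that level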
Target sequence (P26447 whole entry, looked up): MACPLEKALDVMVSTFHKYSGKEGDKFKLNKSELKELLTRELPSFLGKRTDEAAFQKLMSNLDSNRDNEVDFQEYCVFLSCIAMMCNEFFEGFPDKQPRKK
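Material: S100A4 monomer protein / Buffer or medium: 50 mM HEPES pH 7.2, 10 mM CaCl2, 100 mM KCl / Times: 5 min incubation before reading / Benchmarks: neutral control DMSO, positive control TFP / Reagent: labelled myosin peptide probe, 5 nM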
SIRT5 inh: sirtuin-5 (human) deacylase inhibition | Q9NXA8 | Purified SirT5, succinyl-peptide AMC, trypsin-coupled fluorescence | inhibition, % at 15 µM | 330,000 tested, 1.1% active | AID 652115; in the data active = inhibition above about 15%
Target sequence (Q9NXA8 whole entry, looked up): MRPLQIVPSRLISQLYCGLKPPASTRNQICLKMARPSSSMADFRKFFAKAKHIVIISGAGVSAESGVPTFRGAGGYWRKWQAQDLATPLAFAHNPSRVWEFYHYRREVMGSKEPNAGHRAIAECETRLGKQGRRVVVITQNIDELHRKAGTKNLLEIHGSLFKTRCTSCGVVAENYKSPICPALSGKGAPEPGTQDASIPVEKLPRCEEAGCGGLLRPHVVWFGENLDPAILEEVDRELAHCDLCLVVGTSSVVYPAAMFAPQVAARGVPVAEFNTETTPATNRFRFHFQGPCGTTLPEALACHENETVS
PDI inh: PDI (human) enzyme inhibition | inhibition, % at 10 µM | P07237 | 350,000 tested, 0.052% active | PDI insulin aggregation turbidity, A650, 90 min;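 active = mean inhibition across replicates of 30% or more, whatever share of single replicates reach that level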
ERp5 inh: blocks human ERp5 reductase activity on insulin; Q15084; ERp5 insulin aggregation, absorbance 650 nm, 90 min; inhibition, % at 9.99 µM; 350,000 tested, 0.05% active;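 active = mean replicate inhibition above about 25%, with every replicate also reaching it, limit read from the data, passing the limit was not always enough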
GSIS activator: GLuc luminescence reporter in INS-1E cells, primary screen for activators of glucose-dependent secretion of insulin; activation, % at 16.6 µM; 370,000 tested, 0.61% active; AID 743287; INS-1E GLuc reporter insulin secretion, 2-3 h;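 active = lowest replicate activation of at least 40%, so every replicate reaches that level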;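 also: 0% = median of neutral control wells and 100% = median of IBMX positive control wells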
* hit, by the source's call; . = not tested or not shown; + = active, no number. Shown are actives, neighbours in structure and some others; about 1.5% of the full set was active somewhere.

SMILES	S100A4 inh HTS	SIRT5 inh	PDI inh	ERp5 inh	GSIS activator
O=C(COC(=O)Cc1c(F)cccc1Cl)Nc1ccc2[nH]c(=O)[nH]c2c1	-5	15*	6	4	14
C[C@@H]1CN([C@@H](C)CO)C(=O)c2cc(NC(=O)C3CCCCC3)ccc2O[C@@H](C)CCCCO[C@H]1CN(C)Cc1ccc(C(F)(F)F)cc1	.	.	.	.	-9
COc1ccc(C[C@H]2CCn3nncc3COC[C@H](CC(C)C)NC2=O)cc1	.	.	.	.	-1
O=C(Nc1ccc(CSc2ccccc2)cc1)c1ccccc1	-4	15*	-4	5	0
O=C(NCCCCc1ccccc1)c1ccc(Br)o1	.	.	-4	.	-22
CCC(=O)Nc1ccc2c(c1)C(=O)N(C)[C@H]1CC[C@@H](CC(=O)NCC3CC3)O[C@H]1CO2	-15	0	.	36*	3
O=C(CS(=O)c1ccc(C(F)(F)F)cc1[N+](=O)[O-])Oc1ccccc1 (stereo not drawn)	.	.	0	.	.
C[C@H](CO)N1C[C@H](C)[C@@H](CN(C)CC2CCCCC2)Oc2ccc(NC(=O)Nc3ccccc3)cc2C1=O	5	3	.	-1	9
Cn1c(N)c(C(=O)Nc2ccc3ccccc3c2)sc1=S	.	.	-5	.	86*
O=C(C[C@H]1C=C[C@H](NC(=O)CCN2CCCCC2)[C@H](CO)O1)Nc1nccs1	131*	2	.	-1	8
COc1ccc(-c2nn3c(-c4ccco4)nnc3s2)cc1OC	.	.	-4	.	.
Cc1cccc(N(Cc2ccccc2)C(=O)CCl)c1	-3	-8	-2	-6	97*
COc1cc([C@H]2Oc3c(OC)cc(CCCO[C@@H]4O[C@H](CO)[C@@H](O)[C@H](O)[C@H]4O)cc3[C@@H]2CO)ccc1O	4	25*	.	4	13
COc1ccc(C2=Nn3c(nnc3-c3ccccc3C(F)(F)F)SC2)cc1OC1CCOC1 (stereo not drawn)	3	.	13	5	75*
C[C@H](CO)N1C[C@H](C)[C@H](CN(C)S(=O)(=O)c2ccc(Cl)cc2)Oc2ccc(NS(=O)(=O)c3ccc(Cl)cc3)cc2CC1=O	4	5	.	-1	-9
CCOC(=O)C1CCc2c(ccc3ccccc23)N1CCC#N (stereo not drawn)	5	35*	-3	0	-14
COc1ccc(OCCOc2ccc(S(=O)(=O)N3CCCC3)cc2C(N)=O)cc1	-13	-3	10	-6	-17
COc1cccc(S(=O)(=O)Nc2ccc3c(c2)OC[C@@H](C)N(C(=O)Cc2cccnc2)C[C@H](C)[C@@H](OC)CN(C)C3=O)c1	.	.	.	.	-6
C[C@@H]1CN([C@H](C)CO)S(=O)(=O)c2ccc(C3=CCCCC3)cc2O[C@H]1CN(C)C(=O)c1ccc(F)cc1	4	14	.	0	-15
CC(=O)N1c2ccc(S(=O)(=O)NCC3CCC(C(=O)NC4CCC(C)CC4)CC3)cc2CC1C (stereo not drawn)	2	-3	5	-9	-10
COCCNC(=O)C[C@@H]1CC[C@H]2[C@H](COc3ccc(NC(=O)Nc4cccc(F)c4)cc3C(=O)N2C)O1	2	23*	.	-1	-4
Cc1noc(C)c1NC(=O)Nc1ccc2c(c1)C(=O)N([C@@H](C)CO)C[C@H](C)[C@@H](CN(C)S(=O)(=O)c1cn(C)cn1)OCCCC[C@@H](C)O2	12	1	.	-1	-3
Cc1ccc(S(=O)(=O)NCc2ccccc2)cc1C(=O)NCC1CCCO1 (stereo not drawn)	+	3	-5	1	-9
O=S(=O)(O)c1ccc(O)c2cc(Nc3ccccc3)ccc12	3	63*	6	8	.
Cc1ccccc1C1=C/C(=C(\SS/C(C(=O)c2ccc(OCC(=O)O)c(Cl)c2Cl)=C2\C=C(c3ccccc3C)SS2)C(=O)c2ccc(OCC(=O)O)c(Cl)c2Cl)SS1	-4	69*	27	3	.
SMILES	S100A4 inh HTS	SIRT5 inh	PDI inh	ERp5 inh	GSIS activator
CCCNC(=O)[C@H]1N[C@H]2c3ccc(C4=CCCCC4)c(=O)n3C[C@H]2[C@@H]1CO	1	17*	.	-8	12
COc1ccc(CCN(C)C2CCCN(S(=O)(=O)N(C)C)C2)cc1OC (stereo not drawn)	1	15*	-3	22	1
CCc1ccc(/C=C2\SC(=S)N(CCCC(=O)NCCCN3CCOCC3)C2=O)cc1	1	-1	1	0	41*
O=C(N[C@H]1C=C[C@H](CC(=O)N2CCCCC2)O[C@@H]1CO)c1ccccn1	1	0	.	-3	-1
COc1ccc2c3c([nH]c2c1)[C@H](CO)N(C(=O)C1CCOCC1)CC31CCN(Cc2nccs2)CC1	1	-6	.	84*	16
CC(=O)Nc1ccc(NC(=O)C(C)n2nc(C)c([N+](=O)[O-])c2C)cc1 (stereo not drawn)	-7	28*	-4	4	0
COc1cccc(NC(=O)N2CC(=O)N3[C@H](C2)[C@H](c2ccc(C#CCC4CCCC4)cc2)[C@@H]3CO)c1	9	25*	.	-5	9
O=[N+]([O-])c1cccc(/C=C/c2ccccn2)c1	-1	24*	-7	4	13
Cc1cn(C(C)C)c(=O)n(-c2ccccc2)c1=O	-5	-4	0	-3	.
Cc1noc(C)c1NC(=O)Nc1ccc2c(c1)CC(=O)N([C@@H](C)CO)C[C@H](C)[C@@H](CN(C)S(=O)(=O)c1cn(C)cn1)O2	.	.	.	.	20
CNC[C@@H]1Oc2ccc(N)cc2C(=O)N(C)C[C@@H]1C	.	.	.	.	16
CCOc1cc(C(=O)N(C)CC(=O)Nc2cccc3ccccc23)ccc1OC	1	-3	11	9	57*
COc1cc2c(cc1OC)C(C)N(C(=O)c1sccc1C)CC2 (stereo not drawn)	7	5	-2	.	7
CC(=O)Oc1ccc(C2OC(=O)c3ccccc3N2C(C)=O)cc1 (stereo not drawn)	10	.	32*	.	.
FC(F)(F)c1cc(CCN2CCNC[C@@H]2CC2CCCCC2)cc(C(F)(F)F)c1	8	.	10	6	+
Cc1ccc(S(=O)(=O)N(C)CC(=O)N2CCN(Cc3ccc4c(c3)OCO4)CC2)cc1	0	30*	1	3	-8

Screening data from PubChem.
